Compound activity deposited in PubChem BioAssay by several laboratories.
Only some compounds are listed: those with a hit (about 2.3% of all), similar ones and a draw of the others.
CSN deneddyl inh = inhibitors of CSN-mediated cullin deneddylation, primary screen, biochemical, fluorescence polarization, uHTS; inhibition, % at 12.5 µM; AID 651999, 2013; COP9 signalosome complex subunit 5 (Homo sapiens), Q92905; hit rate 0.38% among 360,000; Purified CSN, SCF-Nedd8-OG deneddylation;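 active means pattern-corrected inhibition above about 35%, with an unprinted fluorescence ratio check between 0.5 and 1.5, limit read from the data, passing the limit was not always enough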;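 further: 0% = enzyme with substrate and 100% = substrate without enzyme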
Target sequence (Q92905 whole entry, looked up, one chain of several): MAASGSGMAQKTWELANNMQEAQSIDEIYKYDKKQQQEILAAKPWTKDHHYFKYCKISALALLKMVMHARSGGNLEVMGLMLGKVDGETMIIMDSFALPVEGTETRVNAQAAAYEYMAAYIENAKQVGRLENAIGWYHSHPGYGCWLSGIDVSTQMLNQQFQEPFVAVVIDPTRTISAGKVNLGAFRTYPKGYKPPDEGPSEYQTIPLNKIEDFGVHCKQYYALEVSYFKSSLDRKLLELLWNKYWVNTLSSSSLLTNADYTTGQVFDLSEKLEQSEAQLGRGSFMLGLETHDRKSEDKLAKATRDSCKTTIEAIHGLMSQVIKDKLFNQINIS
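Assay system: Purified human Csn5 enzyme expressed in HEK293T cells | Amount: Enzyme 0.24 nM | Measured by: Fluorescence polarization readout | Medium: Tris/NaCl/DTT buffer, pH 7.5 | Compound dosing: One concentration, 12.5 µM, 0.25% DMSO | Times: 90 min incubation of compound, enzyme and substrate at room temperature | Control set: no-enzyme wells high, enzyme-with-substrate wells low | Read-out: % inhibition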
Rpn11 inh = Rpn11 (PSMD14) deubiquitinase inhibitors, primary screen, biochemical, fluorescence polarization, uHTS; 26S proteasome non-ATPase regulatory subunit 14 (Homo sapiens), O00487; human 26S proteasome, Ub4-pepOG fluorescence polarization; 20S core pre-blocked with epoxomicin; inhibition, % at 20 µM; hit rate 0.59% among 360,000;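 active means inhibition at 20 µM, scaled to each plate's controls, above about 33%, limit read from the data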
HNF4A DNA FP = change in binding of human HNF4A to DNA, primary screen, biochemical, fluorescence polarization, FITC-DNA; 1 h; activity change, % at 10 µM; hit rate 0.3% among 360,000; AID 1224865, 2016; in the data active means activity change above about 30%, passing the limit was not always enough
TPT1 inhibitor = Candida albicans TPT1 enzyme inhibitors, primary screen, biochemical, fluorescence polarization | recombinant caTPT1, FP RNA substrate dephosphorylation | tRNA 2'-phosphotransferase TPT1 (Candida albicans SC5314) | hit rate 0.81% among 300,000 | inhibition, % at 5 µM;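 active means inhibition above the mean of all tested compounds plus 3 SD, set per screening campaign, cut at about 24% in these data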;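 further: plate controls were DMSO alone for no effect and ferristatin control at 100 nM for full effect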
Myeloid diff 2 = induction of myeloid progenitor differentiation, primary screen, cell-based, flow cytometry, MLPCN library. ER-HoxA9 myeloid progenitors, lysozyme-GFP differentiation. calls only at 10 µM. hit rate 1% among 360,000;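 active means normalized GFP-positive differentiation at or above the plate's own cutoff, the solvent-only control mean plus 3 SD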;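 further: cells exposed to compound for four days before flow analysis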
Myeloid diff CP1 = inducers of myeloid progenitor differentiation, confirmation, cell-based, GFP/Mac1 flow cytometry, cherry pick 01. calls only. shares compounds with Myeloid diff 2. ER-HoxA9 myeloid progenitors, GFP/Mac1 double-positive flow. AID 651706, 2012. hit rate 2% among 2,300;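 active means share of green or green-and-red cells above 9 and 9% in run 1 or 4 and 3% in run 2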
GFP autofluor = counter-screen for myeloid differentiation promoters: compound fluorescence | hit rate 7.4% among 2,300 | shares compounds with Myeloid diff 2 | ER-HoxA9 myeloid progenitors, no estrogen, GFP autofluorescence flow cytometry; vehicle wells 0%, positive control 100% | fluorescence response, % (test concentration not listed) | AID 651707;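 active means over 5% cells positive for green fluorescent reporter, or over 2% positive for both it and APC stain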;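 further: range taken on the double positive population between DMSO and positive control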
* = called active by the depositor.

Screening CSc1nc(-c2ccccc2)nc(NC(=O)c2ccccc2)c1C(C)=O returned CSN deneddyl inh 4.9, Rpn11 inh 0.2, HNF4A DNA FP 5.8, TPT1 inhibitor -1.5 and Myeloid diff 2 inactive.
`O=C(NCc1ccccc1Cl)C(=O)c1cn(CC(=O)N2CCOCC2)c2ccccc12` gave CSN deneddyl inh 3.6, Rpn11 inh -2.5, HNF4A DNA FP 2.3, TPT1 inhibitor -0.5 and Myeloid diff 2 inactive.
`NNC(=O)COc1ccc(-c2nccc(-c3ccc(F)cc3)n2)cc1` gave CSN deneddyl inh 1.6, Rpn11 inh 4.2, HNF4A DNA FP 1.1, TPT1 inhibitor 1.0, Myeloid diff 2 inactive, Myeloid diff CP1 inactive and GFP autofluor 0.0.
CCOc1ccc(N(CC(=O)Nc2cc(Cl)ccc2C)S(C)(=O)=O)cc1 was read as CSN deneddyl inh 0.1, Rpn11 inh 2.2, HNF4A DNA FP -1.8, TPT1 inhibitor -3.6, Myeloid diff 2 active, Myeloid diff CP1 inactive and GFP autofluor 0.0.
For CN(C)c1ccc(C=C2SC(=S)NC2=O)cc1 the results were CSN deneddyl inh 105.4*, HNF4A DNA FP 197.4, Myeloid diff 2 active, Myeloid diff CP1 inactive and GFP autofluor 0.5.
Cc1cc(NC(=O)C2CCN(S(=O)(=O)c3cccs3)CC2)no1 was read as CSN deneddyl inh -2.7, Rpn11 inh 3.5, HNF4A DNA FP 0.3, TPT1 inhibitor -7.7 and Myeloid diff 2 inactive.
`Cc1c(-n2cc(C(=O)c3cc(Cl)ccc3O)cc(C#N)c2=O)c(=O)n(-c2ccccc2)n1C` gave CSN deneddyl inh 11.5, Rpn11 inh 22.0, HNF4A DNA FP 13.3, TPT1 inhibitor 16.5 and Myeloid diff 2 inactive.
For C=CCn1c(SCC(=O)NCC2CCCO2)nnc1-c1ccncc1 (stereo not drawn) the results were CSN deneddyl inh -3.1, Rpn11 inh -0.7, HNF4A DNA FP -1.0 and Myeloid diff 2 inactive.
For C=CCSc1nc2[nH]ncc2c(=O)[nH]1 the results were CSN deneddyl inh 2.5, Rpn11 inh 10.1, HNF4A DNA FP 0.9, TPT1 inhibitor -1.5 and Myeloid diff 2 inactive.
For O=C(/C=C/c1ccc([N+](=O)[O-])s1)N1CCCCC1 the results were CSN deneddyl inh -3.7, Rpn11 inh 1.9, HNF4A DNA FP 4.0, TPT1 inhibitor 0.2 and Myeloid diff 2 inconclusive.
`CCc1nc2c(OCCC3CCCCC3)cccn2c1N(C)C(=O)c1ccc(OC)cc1` gave CSN deneddyl inh 0.4, Rpn11 inh 6.7, HNF4A DNA FP 1.2 and Myeloid diff 2 inactive.
Screening COC(CNC(=O)[C@H](Cc1ccccc1)N1Cc2ccccc2C1=O)OC returned CSN deneddyl inh 0.8, Rpn11 inh 2.0, HNF4A DNA FP -1.5, TPT1 inhibitor -1.1 and Myeloid diff 2 inactive.
`CC1CCCN(CCCNC(=O)c2ccc3c(c2)N(Cc2cccc(Cl)c2)C(=O)c2ccccc2S3=O)C1` (stereo not drawn) gave CSN deneddyl inh 1.4, Rpn11 inh -20.6, HNF4A DNA FP 3.4, Myeloid diff 2 inactive, Myeloid diff CP1 inactive and GFP autofluor 1.2.
`COc1ccc(OC)c(C2=CC(=O)C[C@H](c3ccc(F)cc3)C2)c1` gave CSN deneddyl inh 1.0, Rpn11 inh -2.8, HNF4A DNA FP -12.1 and Myeloid diff 2 inactive.
